Data from ChEMBL document CHEMBL1134791, “2- and 3-substituted 1,4-naphthoquinone derivatives as subversive substrates of trypanothione reductase and lipoamide dehydrogenase from Trypanosoma cruzi: synthesis and correlation between redox cycling activities and in vitro cytotoxicity” (J Med Chem, 2001).

Columns and labels:
[1] = target: Trypanothione reductase (Trypanosoma cruzi) (UniProt P28593); test: Rate of NADPH oxidation by TcTR in presence of 100 uM NQ was determined in comparison to intrinsic oxidase activity
Chain of Trypanothione reductase (Trypanosoma cruzi) (P28593 whole entry, looked up): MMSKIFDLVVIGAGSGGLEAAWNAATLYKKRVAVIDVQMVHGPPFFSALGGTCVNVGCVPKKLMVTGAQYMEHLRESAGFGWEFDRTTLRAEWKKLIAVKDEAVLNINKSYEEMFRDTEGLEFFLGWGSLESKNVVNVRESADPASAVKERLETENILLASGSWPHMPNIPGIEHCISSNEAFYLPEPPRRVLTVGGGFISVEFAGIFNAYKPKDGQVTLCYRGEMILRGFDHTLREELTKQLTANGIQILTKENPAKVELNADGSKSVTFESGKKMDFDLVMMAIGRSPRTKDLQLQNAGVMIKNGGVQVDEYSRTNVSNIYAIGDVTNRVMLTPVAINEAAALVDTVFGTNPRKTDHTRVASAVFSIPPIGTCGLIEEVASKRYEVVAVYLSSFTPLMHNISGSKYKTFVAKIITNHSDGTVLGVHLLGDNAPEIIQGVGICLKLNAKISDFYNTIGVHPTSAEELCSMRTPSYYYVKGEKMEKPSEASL
How it was run: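 Quinone reductase activity of recombinant TcTR measured as NADPH oxidation at 340 nm. Buffer was 20 mM Hepes, 1 mM EDTA, 0.15 M KCl, pH 7.25, with 250 µM NADPH at 25 °C. Rate with naphthoquinone (100 µM for line 8, 25 µM for line 9) divided by intrinsic oxidase rate of enzyme plus NADPH alone. Mean of at least two measurements.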

Leishmania donovani = test: In vitro antiparasitic activity against Leishmania donovani was tested by sigmoidal regression analysis; type: functional
How it was run: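 Mouse peritoneal macrophages (female CD1, starch-elicited, harvested 24 h) infected with L. donovani amastigotes (strain MHOM/ET/67/L82, hamster spleen) or T. cruzi Y-strain trypomastigotes (5:1, from MDCK overlay). Infected cells exposed to a 3-fold dilution series in quadruplicate for 5 days (L. donovani) or 3 days (T. cruzi). Giemsa-stained slides scored for % macrophages cleared of amastigotes versus untreated cultures. ED50 by sigmoidal regression.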

[2] = target: Trypanothione reductase (Trypanosoma cruzi) (UniProt P28593); test: The second order rate constant of the TcTR (Trypanosoma cruzi trypanothione reductase) catalyzed […].
How it was run: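 Recombinant TcTR (0.6 U) in 20 mM Hepes, 1 mM EDTA, 0.15 M KCl, pH 7.25 at 22 °C, with 200 µM NADPH and naphthoquinone at five concentrations (0–100 µM) in 1% DMSO. NADPH oxidation at 340 nm; intrinsic oxidase rate not subtracted. Km and Vmax from nonlinear Michaelis–Menten fit; kcat and kcat/Km calculated.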

[3] = target: T1, Dihydrolipoyl dehydrogenase, mitochondrial (Sus scrofa) (UniProt P09623); test: The second order rate constant of the pig heart LipDH (lipoamide dehydrogenase) catalyzed NADH oxidation.
T1 sequence (whole entry): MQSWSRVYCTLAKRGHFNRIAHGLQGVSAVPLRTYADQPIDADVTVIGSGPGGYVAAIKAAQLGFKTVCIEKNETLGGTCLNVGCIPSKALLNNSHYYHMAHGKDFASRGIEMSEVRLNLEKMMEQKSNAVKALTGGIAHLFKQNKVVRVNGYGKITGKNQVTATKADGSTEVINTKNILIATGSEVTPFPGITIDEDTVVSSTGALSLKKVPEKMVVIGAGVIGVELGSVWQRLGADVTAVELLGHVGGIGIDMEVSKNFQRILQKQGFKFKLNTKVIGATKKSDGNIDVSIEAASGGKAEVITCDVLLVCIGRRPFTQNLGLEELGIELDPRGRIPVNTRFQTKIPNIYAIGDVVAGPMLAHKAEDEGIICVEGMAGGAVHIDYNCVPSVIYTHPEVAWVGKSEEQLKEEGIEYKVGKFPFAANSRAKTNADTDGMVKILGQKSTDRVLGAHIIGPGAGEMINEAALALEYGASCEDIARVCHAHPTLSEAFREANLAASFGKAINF
How it was run: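 Recombinant T. cruzi LipDH (E. coli, purified) or pig heart LipDH, 0.1–2.5 µg/mL. Buffer was 50 mM potassium phosphate, 1 mM EDTA, pH 7.0, with 100 µM NADH and naphthoquinone at 10 µM–1.2 mM; all assays carried equal DMSO. Run at 31 °C, started with enzyme, NADH decrease followed at 340 nm. Km and Vmax from Lineweaver–Burk plots. At least duplicate.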

[4] = target: T1, Dihydrolipoyl dehydrogenase, mitochondrial (Sus scrofa); test: Ratio of cytochrome c reduction and NADH oxidation by pig heart LipDH (lipoamide dehydrogenase) at 50 uM concentration, in cytochrome c assay
How it was run: (§1)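 T. cruzi or pig heart LipDH in 50 mM potassium phosphate pH 7.0 with 100 µM NADH, 50 µM cytochrome c and 50 µM naphthoquinone at 31 °C. Cytochrome c reduction read at 550 nm; NADH oxidation measured at 340 nm in the same conditions without cytochrome c. One-electron reduction % = cytochrome c rate ÷ (2 × NADH rate). At least duplicate.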

Trypanosoma cruzi = test: Ratio of cytochrome c reduction and NADH oxidation by TcLipDH (Trypanosoma cruzi lipoamide dehydrogenase) at 50 uM concentration, in cytochrome c assay; how it was run: as §1

Row | Compound | ED50 (Leishmania donovani) | k cat/Km [2] | other results
1 | CC1=C(NCCCNCCC/N=C2/C(=O)c3ccccc3C(O)=C2C)C(=O)c2ccccc2C1=O |  |  | x fold [1]: 4
2 | CC1=C(NCCCNCCCN)C(=O)c2c(O)cccc2C1=O | > 30 µM |  | x fold [1]: 2
3 | CC1=C(CCCC(=O)NCCCN2CCN(CCCNC(=O)CCCC3=C(C)C(=O)c4cccc(O)c4C3=O)CC2)C(=O)c2c(O)cccc2C1=O | 38.5 µM | 3.5 10e4 M-1 s-1 | 
4 | CC1=C(CCCCCC(=O)NCCCN2CCN(CCCNC(=O)CCCCCC3=C(C)C(=O)c4ccccc4C3=O)CC2)C(=O)c2ccccc2C1=O | 14.3 µM | 3.3 10e4 M-1 s-1 | 
5 | CC1=C(CCC(=O)NCCCNCCCNC(=O)CCC2=C(C)C(=O)c3cccc(O)c3C2=O)C(=O)c2c(O)cccc2C1=O | > 49 µM | 4.5 10e4 M-1 s-1 | 
6 | CC1=C(CCCCCC(=O)NCCCNCCCNC(=O)CCCCCC2=C(C)C(=O)c3cccc(O)c3C2=O)C(=O)c2c(O)cccc2C1=O | 10.3 µM | 14.5 10e4 M-1 s-1 | 
7 | CC1=C(CCCC(=O)N2CCN(C)CC2)C(=O)c2c(O)cccc2C1=O | 82 µM |  | x fold [1]: 14
8 | CC1=C(CCCCCC(=O)NCCCNCCCNC(=O)CCCCCC2=C(C)C(=O)c3ccccc3C2=O)C(=O)c2ccccc2C1=O | 22.8 µM | 2.3 10e4 M-1 s-1 | 
9 | CC1=C(CCCC(=O)O)C(=O)c2c(O)cccc2C1=O | > 109 µM |  | 
10 | CC1=C(CCC(=O)N2CCN(C)CC2)C(=O)c2c(O)cccc2C1=O | > 88 µM |  | x fold [1]: 38
11 | CC1=C(CCCCC(=O)NCCCN2CCN(CCCNC(=O)CCCCC3=C(C)C(=O)c4cccc(O)c4C3=O)CC2)C(=O)c2c(O)cccc2C1=O | 29.6 µM |  | 
12 | CC1=C(CCCCC(=O)O)C(=O)c2ccccc2C1=O | 39 µM |  | 
13 | CC1=C(CCNC(=O)OC(C)(C)C)C(=O)c2ccccc2C1=O | 8.8 µM |  | 
14 | CN1CCN(C(=O)CCC2=C(CCC(=O)N3CCN(C)CC3)C(=O)c3c(O)cccc3C2=O)CC1 | > 62 µM |  | 
15 | CC1=C(NCCCN2CCN(CCCN)CC2)C(=O)c2c(O)cccc2C1=O |  |  | x fold [1]: 6.4
16 | CC1=C(CCCCCC(=O)NCCCCNCCCNC(=O)CCCCCC2=C(C)C(=O)c3ccccc3C2=O)C(=O)c2ccccc2C1=O | 5.4 µM | 4.8 10e4 M-1 s-1 | 
17 | CC1=C(CCCCCNC(=O)OC(C)(C)C)C(=O)c2ccccc2C1=O | 12.5 µM |  | 
18 | CN1CCN(CCCNC(=O)CCCC2=C(CCCC(=O)NCCCN3CCN(C)CC3)C(=O)c3c(O)cccc3C2=O)CC1 | > 59 µM |  | x fold [1]: 45
19 | CC1=C(CCCC(=O)NCCCNCCCNC(=O)CCCC2=C(C)C(=O)c3cccc(O)c3C2=O)C(=O)c2c(O)cccc2C1=O | 46.7 µM | 6.5 10e4 M-1 s-1 | 

Row | Compound | ED50 (Leishmania donovani) | k cat/Km [2] | other results
20 | CC1=C(CCCC(=O)NCCCN2CCN(CCCNC(=O)CCCC3=C(C)C(=O)c4ccccc4C3=O)CC2)C(=O)c2ccccc2C1=O | 14.7 µM | 4.2 10e4 M-1 s-1 | 
21 | CC1=C(O)c2ccccc2C(=O)/C1=N\CCCN1CCN(C)CC1 |  |  | x fold [1]: 2
22 | CN1CCN(C(=O)CCCC2=C(CCCC(=O)N3CCN(C)CC3)C(=O)c3c(O)cccc3C2=O)CC1 | > 48 µM |  | x fold [1]: 220
23 | CC1=C(CCCCC(=O)NCCCNCCCNC(=O)CCCCC2=C(C)C(=O)c3cccc(O)c3C2=O)C(=O)c2c(O)cccc2C1=O | 11.1 µM | 11.4 10e4 M-1 s-1 | 
24 | CC1=C(CCC(=O)NCCCN2CCN(CCCNC(=O)CCC3=C(C)C(=O)c4cccc(O)c4C3=O)CC2)C(=O)c2c(O)cccc2C1=O | > 44 µM | 5.1 10e4 M-1 s-1 | 
25 | CC1=C(CCCCCNC(=O)OC(C)(C)C)C(=O)c2c(O)cccc2C1=O | 33.8 µM |  | 
26 | CC1=C(CCNC(=O)OC(C)(C)C)C(=O)c2c(O)cccc2C1=O | 11.8 µM |  | 
27 | CN(C)CCCN1CCN(CC2=C(N3CCN(CCCN(C)C)CC3)C(=O)c3ccccc3C2=O)CC1 |  |  | x fold [1]: 3.9
28 | CC1=C(CCC(=O)NCCCN2CCN(C)CC2)C(=O)c2c(O)cccc2C1=O |  |  | k cat/Km [3]: 6.1 10e4 M-1 s-1; Reduction [4]: 0.6%; Reduction (Trypanosoma cruzi): 1.9%
29 | CC1=C(CCCCNC(=O)OC(C)(C)C)C(=O)c2c(O)cccc2C1=O | 14.2 µM |  | 
30 | CC1=C(CCCC(=O)N2CCN(C)CC2)C(=O)c2ccccc2C1=O | 32 µM |  | 
31 | CC1=C(CCC(=O)NCCCCNCCCNC(=O)CCC2=C(C)C(=O)c3cccc(O)c3C2=O)C(=O)c2c(O)cccc2C1=O | > 48 µM | 7.7 10e4 M-1 s-1 | 
32 | CC1=C(CCCCCC(=O)O)C(=O)c2c(O)cccc2C1=O | 28 µM |  | 
33 | CC1=C(CCC(=O)NCCCCNCCCNC(=O)CCC2=C(C)C(=O)c3ccccc3C2=O)C(=O)c2ccccc2C1=O | > 50 µM | 5.1 10e4 M-1 s-1 | 
34 | CC1=C(NCCCNCCCCNCCCN)C(=O)c2c(O)cccc2C1=O | > 30 µM |  | 
35 | CC1=C(CCCCC(=O)NCCCCNCCCNC(=O)CCCCC2=C(C)C(=O)c3ccccc3C2=O)C(=O)c2ccccc2C1=O | 11.9 µM | 5.8 10e4 M-1 s-1 | 
36 | O=C(O)CCCC1=C(CCCC(=O)O)C(=O)c2c(O)cccc2C1=O | > 87 µM |  | 
37 | CC1=C(CCCC(=O)NCCCNCCCNC(=O)CCCC2=C(C)C(=O)c3ccccc3C2=O)C(=O)c2ccccc2C1=O | > 49 µM | 1.6 10e4 M-1 s-1 | 
38 | O=C(O)CCCCC1=C(CCCCC(=O)O)C(=O)c2c(O)cccc2C1=O | > 80 µM |  | 

Row | Compound | ED50 (Leishmania donovani) | k cat/Km [2] | other results
39 | CC1=C(NCCCCN)C(=O)c2ccccc2C1=O | > 12.5 µM |  | 
40 | CC1=C(CCCCCC(=O)NCCCCNCCCNC(=O)CCCCCC2=C(C)C(=O)c3cccc(O)c3C2=O)C(=O)c2c(O)cccc2C1=O | 34.8 µM | 13.3 10e4 M-1 s-1 | 
41 | CC1=C(CCC(=O)N2CCN(C)CC2)C(=O)c2ccccc2C1=O | 87 µM |  | x fold [1]: 19
42 | CC1=C(CCCCCC(=O)O)C(=O)c2ccccc2C1=O | 18 µM |  | 
43 | CC1=C(CCCC(=O)NCCCN2CCN(C)CC2)C(=O)c2ccccc2C1=O | > 76 µM |  | x fold [1]: 11
44 | CC1=C(CCCC(=O)NCCCCNCCCNC(=O)CCCC2=C(C)C(=O)c3cccc(O)c3C2=O)C(=O)c2c(O)cccc2C1=O | > 46 µM | 3.6 10e4 M-1 s-1 | 
45 | CN1CCN(CCCNC(=O)CCCCC2=C(CCCCC(=O)NCCCN3CCN(C)CC3)C(=O)c3c(O)cccc3C2=O)CC1 | 38.2 µM |  | 
46 | CC1=C(CCC(=O)NCCCNCCCNC(=O)CCC2=C(C)C(=O)c3ccccc3C2=O)C(=O)c2ccccc2C1=O | > 51 µM | 2.3 10e4 M-1 s-1 | 
47 | CC1=C(CCCCC(=O)NCCCN2CCN(CCCNC(=O)CCCCC3=C(C)C(=O)c4ccccc4C3=O)CC2)C(=O)c2ccccc2C1=O | 31.3 µM | 8.4 10e4 M-1 s-1 | 
48 | O=C(O)CCCCCC1=C(CCCCCC(=O)O)C(=O)c2ccccc2C1=O | > 74 µM |  | 
49 | O=C(O)CCC1=C(CCC(=O)O)C(=O)c2c(O)cccc2C1=O | > 93 µM |  | 
50 | CC1=C(CCCCNC(=O)OC(C)(C)C)C(=O)c2ccccc2C1=O | 16.5 µM |  | 
51 | CC1=C(CCCCC(=O)O)C(=O)c2c(O)cccc2C1=O | 56 µM |  | 
52 | CC1=C(CCCC(=O)NCCCCNCCCNC(=O)CCCC2=C(C)C(=O)c3ccccc3C2=O)C(=O)c2ccccc2C1=O | > 48 µM | 2.3 10e4 M-1 s-1 | 
53 | CC1=C(CCCCCC(=O)NCCCN2CCN(CCCNC(=O)CCCCCC3=C(C)C(=O)c4cccc(O)c4C3=O)CC2)C(=O)c2c(O)cccc2C1=O | 17.4 µM | 16.8 10e4 M-1 s-1 | 
54 | CN1CCN(CCCNC(=O)CCC2=C(CCC(=O)NCCCN3CCN(C)CC3)C(=O)c3c(O)cccc3C2=O)CC1 | > 50 µM |  | 
55 | CC1=C(CCCCC(=O)NCCCCNCCCNC(=O)CCCCC2=C(C)C(=O)c3cccc(O)c3C2=O)C(=O)c2c(O)cccc2C1=O | 7.8 µM | 13 10e4 M-1 s-1 | 
56 | CC1=C(CCCC(=O)NCCCN2CCN(C)CC2)C(=O)c2c(O)cccc2C1=O | 66 µM |  | x fold [1]: 40
57 | CC1=C(CCCCC(=O)NCCCNCCCNC(=O)CCCCC2=C(C)C(=O)c3ccccc3C2=O)C(=O)c2ccccc2C1=O | > 45 µM | 0.8 10e4 M-1 s-1 | 
